Assay outcomes from PubChem.
MLL AF4-AF9 inh = blocks AF4 peptide binding to human AF9; P42568; AlphaScreen, biotin-AF4 peptide binding to FLAG-AF9; inhibition, % at 10 µM; 350,000 compounds, 0.47% hits;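 active = every replicate reaching a set inhibition limit, whatever the replicate mean, cut at about 25% in these data; inconclusive = mean inhibition reaches that limit but some replicates miss it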
S100A4 inh HTS = blocks human S100A4 binding to myosin IIA peptide; inhibition, % at 10.7 µM; 360,000 compounds, 0.14% hits; S100A4/TAMRA-MyoIIA peptide fluorescence polarization; AID 652163;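 active = mean inhibition of at least 70% across replicates, with every replicate also reaching that level; inconclusive = mean inhibition reaches 70% but some replicates fall short; inactive = mean inhibition below 70%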
Target sequence (P26447 whole entry, looked up): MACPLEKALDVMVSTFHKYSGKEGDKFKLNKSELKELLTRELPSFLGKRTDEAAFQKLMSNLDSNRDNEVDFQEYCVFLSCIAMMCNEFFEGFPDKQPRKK
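Material: human S100A4 monomer with TAMRA-labelled myosin IIA peptide; buffer or medium: HEPES pH 7.2 with CaCl2, KCl, NaCl, DTT, Triton; compound dosing: one concentration per compound; schedule: 5 min incubation before reading; benchmarks: neutral control DMSO, positive control TFP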
CaV13 FRET inh = Disruptors of the CACNA1D IQ motif to Ca2+-dependent inactivation inhibitor domain association, primary screening, Förster resonance energy transfer in intact living …; HEK cells, CFP/YFP FRET ICDI-IQ, plate reader, 10 min; percent FRET-ratio fall versus neutral wells; AID 743397; inhibition, % at 12.3 µM; 340,000 compounds, 0.098% hits;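 active = mean replicate inhibition of at least 30% and at least 1% of replicates passing that level; inconclusive = only one of the two criteria is met; inactive = neither criterion is met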
SIRT5 inh = blocks human SIRT5 desuccinylation of peptide; AID 652115; Q9NXA8; 330,000 compounds, 1.1% hits; Purified SirT5, succinyl-peptide AMC, trypsin-coupled fluorescence; inhibition, % at 15 µM; in the data active = inhibition above about 15%; inconclusive = no clear call, values can overlap the other calls
Target sequence (Q9NXA8 whole entry, looked up): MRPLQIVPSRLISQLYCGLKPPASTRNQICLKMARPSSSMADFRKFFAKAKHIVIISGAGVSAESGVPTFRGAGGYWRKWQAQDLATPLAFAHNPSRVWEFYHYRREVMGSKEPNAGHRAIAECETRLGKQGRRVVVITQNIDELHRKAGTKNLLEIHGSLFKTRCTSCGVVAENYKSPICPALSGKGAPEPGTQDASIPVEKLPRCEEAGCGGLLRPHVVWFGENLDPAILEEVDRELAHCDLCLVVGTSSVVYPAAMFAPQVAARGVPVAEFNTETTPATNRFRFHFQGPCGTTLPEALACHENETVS
DENV2 CPE rescue = protects cells from dengue virus 2 cytopathic effect. 350,000 compounds, 1.7% hits. DENV2-infected cells, cytopathic effect rescue, plate reader. CPE inhibition, % at 9.99 µM; in the data active = CPE inhibition above about 20%, passing the limit was not always enough; inconclusive = no clear call, values can overlap the other calls; tested in BHK-21 cells
Hits are given with their value; – = inactive; ? = inconclusive; · = no result shown; + = active, no number. Rows were chosen to be rich in hits. Some 2.7% of all compounds tested hit in one or more screens of this group.

SMILES	MLL AF4-AF9 inh	S100A4 inh HTS	CaV13 FRET inh	SIRT5 inh	DENV2 CPE rescue
Cc1cc(=O)oc2cc(OCC(=O)N3CCC(C(=O)O)(c4ccccc4)CC3)ccc12	–	–	·	–	75
O=C1NC(=O)N(Cc2ccco2)C(=O)/C1=C/C=C/c1ccco1	–	–	–	15	–
CC(C)c1oc(=O)cc2c1[C@@H](O)[C@H]1OC(=O)[C@@]3(C)CC[C@@H](O)[C@@]2(C)C13 (some centres undefined)	–	–	–	·	–
COc1cc2c(cc1OC)[C@@]13CCN4CC5=CCO[C@H]6CC(=O)N2[C@H]1[C@H]6[C@H]5C[C@H]43	–	–	·	–	–
COC(=O)C1=C(c2ccc(F)cc2OCc2ccccc2)C[C@@H]2CC[C@H]1N2C(=O)N1CCC(O)(c2ccc(Cl)cc2)CC1	–	–	–	·	77
O=C(NCC1=C(c2cccc3ccccc23)C[C@@H]2CC[C@H]1N2Cc1ccco1)c1ccc([N+](=O)[O-])cc1	25	–	–	–	–
COC(=O)C1=C(c2cccc(OCc3ccccc3)c2)C[C@@H]2CC[C@H]1N2C(=O)NCc1ccccc1	–	–	–	–	–
COc1ccc2[nH]c(C)c(CCNCc3cn(C)c4ccccc34)c2c1	51	–	–	–	–
ClC1=C(Cl)C2(Cl)C3C(Cl)C=CC3C1(Cl)C2(Cl)Cl (centres undefined)	·	–	·	·	28
CNc1ccc2nc3ccccc3[n+](C)c2c1	–	+	–	–	–
C[n+]1c2ccccc2nc2ccc(NCCO)cc21	–	192	–	–	–
OCCNCCc1c[nH]c2ccc(OCc3ccccc3)cc12	–	–	–	20	–
O=C1NC(=O)C2C1C1(Cl)C(Cl)=C(Cl)C2(Cl)C1(Cl)Cl (centres undefined)	–	–	–	·	–
COC(=O)C1=C(c2cccc(OCc3ccccc3)c2)C[C@@H]2CC[C@H]1N2C(=O)NCc1ccc(Cl)cc1	–	–	–	–	25
COc1ccc2c(c1)C13CCN4CC5=CCOC6CC(=O)N2C1C6C5CC43 (centres undefined)	–	–	·	–	71
O=C(Cc1ccccn1)N1CC2(C1)[C@H](c1ccccc1)[C@@H](CO)N2Cc1ccccn1	–	–	·	–	–
COC(=O)C1=C(c2cc3ccccc3s2)C[C@@H]2CC[C@H]1N2C(=O)NCc1ccc(F)cc1	–	–	–	·	–
O=C(O)[C@@H]1[C@@H](CO)[C@@H]2Cn3c(ccc(-c4cccc(F)c4)c3=O)[C@H]1N2CCc1ccccc1	–	–	·	–	–
COC(=O)C1=C(c2cccc(OCc3ccccc3)c2)C[C@@H]2CC[C@H]1N2C(=O)NCCOc1ccccc1	–	–	–	·	90
c1ccc2c(c1)Sc1ccccc1N2CC1CN2CCC1CC2 (centres undefined)	27	–	–	–	–
CC(=O)O[C@H]1C[C@@H]2OC3C=C(C)CCC3(C)[C@@]1(C)[C@@]21CO1 (some centres undefined)	–	–	–	–	106
O=C(Cc1ccccn1)N1CCCCN2[C@H](CO)[C@H](c3ccc(C#Cc4ccccc4)cc3)[C@H]2C1	–	–	·	–	–
O=S(=O)(c1ccc(Cl)cc1)N1Cc2ccc(Br)cc2-n2nncc2C1	·	–	–	–	?
CCN1[C@@H]2c3ccc(-c4cccc(C(=O)N(C)C)c4)c(=O)n3C[C@H]1[C@H](CO)[C@H]2C(=O)OC	–	–	·	–	–
O=C(O)C(Br)CBr (centres undefined)	·	100	·	·	–
SMILES	MLL AF4-AF9 inh	S100A4 inh HTS	CaV13 FRET inh	SIRT5 inh	DENV2 CPE rescue
CSc1ccc(CNC2CN3CCC2CC3)cc1 (centres undefined)	–	–	–	29	–
CCN1/C(=C/C=C/C2=[N+](CC)c3ccccc3C2(C)C)C(C)(C)c2ccccc21	–	+	–	–	–
CS(=O)(=O)c1ccc(C2=C(CNC(=O)c3ccc([N+](=O)[O-])cc3)[C@H]3CC[C@@H](C2)N3Cc2ccccc2)cc1	–	–	–	–	–
CC(C)c1oc(=O)cc2c1[C@@H](O)[C@H]1OC(=O)[C@@]3(C)C[C@@H](O)[C@@H](O)[C@@]2(C)C13 (some centres undefined)	–	–	–	–	87
COC(=O)C1=C(c2cc3ccccc3s2)C[C@@H]2CC[C@H]1N2C(=O)NCc1ccccc1	–	–	–	·	117
CN1CC[C@@H]2CN[C@H](c3ccccc3)C[C@@H]21	·	–	–	–	–
